Publication PMC5415879 (Molecular Pharmaceutics, 2017)
Where no end group is shown, it is not given here.

How the values were obtained:
Format in all cases: physicochemical
[1] = Particle morphology by atomic force microscopy; settings: nanostructures immobilized on poly-L-lysine coated mica, room temperature
[2] = Critical aggregation concentration, Nile red assay; settings: Nile red fluorescence (Ex550/Em635), PBS pH 7.4, 0.1 to 500 μg/mL, overnight incubation at room temperature; intersection of two linear fits
[3] = Particle morphology and size by transmission electron microscopy; settings: 0.1 mg/mL in HEPES 10 mM, negative staining with 2% uranyl acetate
Outline: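 Applies to peptide–pNIPAm self-assembled particles. Samples at 0.1 mg/mL in 10 mM HEPES are applied to prewarmed carbon-coated copper grids for 2 min, and excess liquid is blotted off with filter paper. Grids are negatively stained with 2% uranyl acetate for 45 s and dried 10 min at room temperature. Morphology and size are then read from TEM images.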

Substance | particle diameter by AFM [1] [nm] | critical aggregation concentration (CAC) [2] | particle size by TEM [3]
Ac-AAVVLLLWGQAEPDRAHYNIVTF [HPV-SA] | ~100 | ca. 15 μM | 
OVA250–264-poly(NIPAm) [OVA-pNIPAm] |  |  | 20–80 nm
HPV16 E7_43–57-poly(DMAm) [HPV-pDMAm] |  |  | no particles
HPV16 E7_43–57-poly(NIPAm) [HPV-pNIPAm] |  |  | 20–80 nm
